Assay outcomes from PubChem BioAssay.
An excerpt weighted towards active compounds, which were near 3.5% of everything screened.
NF-kB expr up – compounds increasing NF-kB expression in human neuronal cells; NF-kB reporter expression; stronger effect = higher value; hit rate 1.6% among 190,000; fold change at 12.5 µM; in the data active means fold change above about 3.3
APP 5'UTR act – APP 5'UTR luciferase reporter activation; AID 1276; activation, % at 2 µM; hit rate 1% among 190,000; SH-SY5Y APP 5'UTR luciferase reporter, luminescence; zero percent = DMSO vehicle wells;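 active means activation above a set limit, based on mean plus 3 SD of controls, cut at about 140% in these data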
FLuc stim CS – affects firefly luciferase, flagging false hits in luciferase stimulation screens; P08659; ATPlite luciferase biochemical, luminescence, 10 min; 0 = ATP-free wells, 1 = DMSO control; activation factor at 10 µM; 200,000 tested, under 10 active;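 active means luciferase activation factor, scaled between plate controls, of at least 2 with compound at 10 µM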
Target sequence (P08659 whole entry, looked up): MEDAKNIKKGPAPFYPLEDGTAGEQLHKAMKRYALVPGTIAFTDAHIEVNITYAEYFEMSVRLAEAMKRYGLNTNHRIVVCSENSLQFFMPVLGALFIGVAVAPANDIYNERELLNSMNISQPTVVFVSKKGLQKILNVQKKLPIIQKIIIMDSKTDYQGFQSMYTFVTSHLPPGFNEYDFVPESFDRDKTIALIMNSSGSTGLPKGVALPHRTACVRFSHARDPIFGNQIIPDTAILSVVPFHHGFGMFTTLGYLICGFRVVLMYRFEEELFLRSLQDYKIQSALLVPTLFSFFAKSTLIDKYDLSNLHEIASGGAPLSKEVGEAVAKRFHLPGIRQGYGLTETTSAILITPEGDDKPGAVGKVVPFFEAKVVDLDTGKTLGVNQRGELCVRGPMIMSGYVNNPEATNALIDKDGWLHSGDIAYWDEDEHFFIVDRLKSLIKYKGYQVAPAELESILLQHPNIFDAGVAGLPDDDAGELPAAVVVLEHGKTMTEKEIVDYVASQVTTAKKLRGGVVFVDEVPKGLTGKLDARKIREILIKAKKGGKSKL
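System: Luciferase/luciferin detection reagent, cell-free biochemical luciferase assay | Medium: PBS buffer for ATP | Dosing: Test compounds dosed from 2 mM stocks in 100% DMSO | Timing: 10 min at ambient temperature | Signal: Luminescence measurement of luciferase light output | Evaluation: Luciferase activation, seen as luminescence increase over controls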
STAT1 act – STAT1 signaling activation | activation (% of control), % at 5.5 µM | AID 932 | NIH 3T3 STAT1-luciferase reporter, IFN-gamma, luminescence; 100% = IFN-gamma alone, no compound | hit rate 2.6% among 200,000;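 active means activation above the screen-wide mean activation plus 3 SD, cut at about 130% in these data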
FLuc inhib CS – inhibits firefly luciferase, flagging false hits in luciferase inhibition screens; ATPLite firefly luciferase biochemical luminescence, 10 min; inhibition, % at 10 µM; P08659; hit rate 1.5% among 200,000;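 active means inhibition above about 50% when tested at 10 µM, limit read from the data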
Pf gamet viab – kills late stage P. falciparum gametocytes | P. falciparum stage V gametocytes, ATP luminescence, 24 h | inhibition, % at 10.9 µM | hit rate 0.065% among 150,000 | AID 743093;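 active means inhibition above the mean plus 3 SD of compounds within the control limits, set per campaign, cut at about 38% in these data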
STAT1 activ conf – confirmation of STAT1 signaling activators | shares compounds with STAT1 act | NIH 3T3 STAT1-luciferase reporter, IFN-gamma potentiation, luminescence; 100% = IFN-gamma EC80 alone, no compound | activation (% of control), % at 5.7 µM | hit rate 97% among 1,200;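 active means activation above a set limit carried over from the earlier primary STAT1 screen, cut at about 140% in these data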
NFkB act STAT1ct – activates NF-kappaB, counter-screen to STAT1 activators. shares compounds with STAT1 act. HEK293T NF-kB luciferase reporter, TNF-alpha stimulated, luminescence; 100% = TNF-alpha with vehicle only. activation (% of control), % at 5.7 µM. hit rate 43% among 1,200. AID 1306;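 active means activation above the mean of solvent-only control wells plus 3 SD, set per campaign, cut at about 130% in these data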;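 further: TNF-alpha given at a submaximal dose yielding about 80% of full reporter signal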
STAT3 act STAT1c – human STAT3 activation in STAT1 activator counter-screen; activation (% of control), % at 5.7 µM; shares compounds with STAT1 act; U3A cells STAT3-luciferase reporter, IL-6, luminescence; cells lack STAT1; 100 = IL-6 alone, no compound effect; hit rate 46% among 1,200;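 active means activation above the solvent-only control well mean plus 3 SD, set per plate batch, cut at about 110% in these data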;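 further: higher means more STAT3 reporter activation so hits are non-selective activators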
Hits are given with their value; 0 = inactive; - = no result shown.

SMILES	NF-kB expr up	APP 5'UTR act	FLuc stim CS	STAT1 act	FLuc inhib CS	Pf gamet viab	STAT1 activ conf	NFkB act STAT1ct	STAT3 act STAT1c
Fc1ccc2nc(Nc3nc4cc5c(cc4s3)OCCO5)sc2c1	0	0	0	165.9	52.1	0	194.1	0	0
CN1CCCN(c2ccc([N+](=O)[O-])cc2)CC1	0	0	0	0	0	0	-	-	-
CCOC(=O)C1=C(N)OC2=C(C(=O)CCC2)C1c1ccccc1OCC (stereo unspecified)	0	0	0	0	0	0	-	-	-
COc1cccc(C(=O)Nc2ccc(C3CC3(Cl)Cl)cc2)c1 (stereo unspecified)	5.7	0	0	152	58	0	193	143	0
c1ccc(-c2cn3nc(-c4ccccc4)cnc3n2)cc1	4.07	172.3	0	154.7	0	0	212.1	0	0
CC1(C)CC(NC(=O)c2cc(Cl)ccc2Cl)CC(C)(C)N1	-	-	-	-	-	0	-	-	-
CC(C)(C)C1CCc2onc(C(=O)NC3CCCC3)c2C1 (stereo unspecified)	0	0	0	0	0	-	-	-	-
C/C(N)=C(/C#N)C(=O)COC(=O)c1cc(C)n(-c2ccc(F)cc2)c1C	0	0	0	154	0	-	173	0	153
Cc1ccc(SCC(=O)N2c3ccccc3Sc3ccccc32)cc1	0	0	0	0	0	-	-	-	-
O=C(Nc1ccc2oc(-c3ccccc3)nc2c1)C1CCCO1 (stereo unspecified)	3.65	146.6	0	155.3	50.1	0	182.2	133.7	0
COc1ccc2nc(Nc3nc(C)c(C(C)=O)s3)sc2c1	0	0	0	163.7	0	-	179.6	0	0
CC1CCCN(c2ccc(C(=O)NCc3cccs3)cn2)C1 (stereo unspecified)	0	0	0	0	0	-	-	-	-
O=C(/C(C=Nc1ccc(F)cc1)=C(/O)c1ccco1)C(F)(F)F	3.36	0	0	151.2	79.3	0	162.4	0	0
Cc1ccc(/C(N)=N/OC(=O)c2ccc(C)cc2Cl)cc1	0	162	0	164	73	0	207	0	0
CCC(=O)Nc1cccc(C(=O)c2ccccc2)c1	0	-	0	0	0	-	-	-	-
Cc1ncoc1C(=O)Nc1ccc2c(c1)OCCO2	0	0	0	0	0	-	-	-	-
CC(=O)Nc1nc2ccccc2[nH]1	0	0	0	0	0	0	-	-	-
O=C(/C=C/c1cccc(F)c1)N1CCc2ccccc21	0	199.8	0	199.0	62.1	-	238.3	0	0
CCOC(=O)CSc1nc2ccccc2c(=O)n1NC(=O)c1ccccc1	0	0	0	0	0	0	-	-	-
OC1CCCN(c2c3c(nc4cc(-c5cccc(F)c5)nn24)CCCC3)C1 (stereo unspecified)	0	0	0	157.8	0	0	165.9	0	115.9
Cc1ccc(-c2noc(-c3cccs3)n2)cc1	7.89	135.0	0	153.5	0	0	219.5	0	110.8
Clc1ccc(-n2ncc3c(N4CCCC4)ncnc32)cc1	0	160.8	0	184.4	75.0	0	207.1	0	0
CC(/C=N/Nc1nc2ccccc2[nH]1)=C\c1ccccc1	8.6	172.4	0	192.3	72.0	0	246.2	138.9	114.2
Cc1ccc(OCC(=O)Nc2ccccc2[N+](=O)[O-])c(Br)c1	5.7	154.2	0	159.5	0	0	201.8	135.0	0
Clc1c(-c2ccccc2)nnn1-c1ccccc1	4.8	152.7	0	176.6	69.1	0	209.0	136.6	0
SMILES	NF-kB expr up	APP 5'UTR act	FLuc stim CS	STAT1 act	FLuc inhib CS	Pf gamet viab	STAT1 activ conf	NFkB act STAT1ct	STAT3 act STAT1c
COc1ccc(CNc2ccc3c(c2)ncn3C)cc1OC	-	-	-	-	-	0	-	-	-
CCC(N=c1cc(-c2ccc(OC)cc2)oc2ccc(C)cc12)C(=O)O (stereo unspecified)	0	146.6	0	163.5	0	-	137.5	0	0
c1ccc(OCCSc2nnnn2-c2ccccc2)cc1	6.5	170.5	0	160.2	0	-	203.6	0	116.6
O=C(N/N=C/C(Cl)=C\c1ccccc1)c1ccco1	-	-	-	-	-	0	-	-	-
O=C(O)c1ccc(-c2nc(-c3cccc(C(F)(F)F)c3)cs2)cc1	0	0	0	0	0	0	-	-	-
O=C1Nc2ccccc2S/C1=C\C(=O)N1CCCC1	0	0	0	0	0	-	-	-	-
Cc1cc(C)c2ccc(C(=O)O)nc2c1O	0	0	0	0	0	0	-	-	-
CC(C)/C(C=O)=C(/NC1CCCCC1)c1ccccc1	-	-	-	-	-	0	-	-	-
CC(=S)/C=C1\Sc2ccccc2N1C	0	0	0	0	0	-	-	-	-
CCC(C)NC(=O)c1cc2cc3ccc(OC)cc3nc2s1 (stereo unspecified)	5.02	214.1	0	153.4	58.9	0	252.0	0	0
Nc1ccc(-c2nc3ccc([N+](=O)[O-])cc3[nH]2)cc1	7.06	0	0	181.7	0	0	232.8	146.6	120.3
Cc1ccc2c(c1)C(=NC1CCCCC1)c1cc3ccccc3nc1-2	5.3	178	0	192	0	0	208	0	150
Cc1occc1C(=O)Nc1ccc2c(c1)CCC2	4.7	144	0	156	0	-	176	0	0
CC(O)[C@H]1CNC(=O)C(=O)N1CCc1cccc(F)c1 (stereo partly specified)	-	-	-	-	-	0	-	-	-
O=C(O)c1ccc(N=NN2CCCCCC2)cc1	0	0	0	156.7	0	0	166.3	0	120.2
Cc1[nH]c(=S)c(C#N)c(C)c1CCC#N	-	-	-	-	-	0	-	-	-
CCOC(=O)Cc1cc(=O)n2[nH]c(C)cc2n1	0	0	0	0	0	-	-	-	-
COc1ccccc1NC(=O)/C(=C/c1cccc([N+](=O)[O-])c1)c1ccccc1	0	0	0	0	0	-	-	-	-
COCc1cc(/C=N\NC(=O)Cc2ccc(Cl)cc2)ccc1OC	0	0	0	0	0	0	-	-	-
C(=N\n1cnnc1)/c1cccs1	0	0	0	0	0	-	-	-	-
CCN(C(=O)COC(=O)c1ccccc1SCC(=O)NC1CCCCCCC1)C1CCS(=O)(=O)C1 (stereo unspecified)	0	0	0	0	0	0	-	-	-
COc1ccccc1-c1csc(NC(=O)c2ccc(N3C(=O)CCC3=O)cc2)n1	0	0	0	0	0	0	-	-	-
Clc1cccc(-c2nnc(-c3ccccc3)o2)c1	8.8	136	0	156	73	-	209	0	0
Cc1nn(-c2ccccc2)c(C)c1/C=N/Nc1nc2ccccc2[nH]1	0	153.7	0	203.5	79.9	0	288.7	0	0
Clc1ccccc1Nc1nc(-c2cccnc2)cs1	7.8	195	0	168	84	0	226	134	111
